According to ChEMBL document CHEMBL1212737, “Novel approach for comparing the abilities of quinolones to restrict the emergence of resistant mutants during quinolone exposure” (2010):
Values after ≈ are worked out from the molar mass of the structure shown. Active and inactive are the calls of the source. The calls are words filed in the database; no cut-off is given here.

Key:
Escherichia coli [1] = experiment: Ratio of MBC to MIC99 in Escherichia coli KD1397 containing tolC::Tn10 gyrA+ mutant; assay type: functional
How it was run: (§1)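 MBC (99.9% kill after 20 h in liquid at 5 × 10^6 CFU/ml, survivors plated on drug-free agar) divided by MIC99 (99% block of colony formation, agar or broth dilution with 10^4–10^5 CFU, log-log interpolation); efflux-deficient tolC strain for line 4, wild-type DM4100 for line 5.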

Escherichia coli [2] = experiment: Antimicrobial activity against Escherichia coli KD1397 containing tolC::Tn10 gyrA+ mutant assessed as bactericidal activity; assay type: functional
How it was run: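 Liquid-culture lethality: 5 × 10^6 CFU/ml aliquots exposed 20 h to a range of compound concentrations; survivors counted by dilution and plating on drug-free LB agar, overnight at 37°C. MBC taken as the concentration lowering survival by 99.9%.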

Escherichia coli [3] = experiment: Antimicrobial activity against Escherichia coli KD1397 containing tolC::Tn10 gyrA+ mutant by agar or broth dilution method; assay type: functional
How it was run: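 MIC by agar or broth dilution in LB, 37°C: 10^4–10^5 CFU applied to plates or broth cultures with serial compound concentrations. Colonies counted after 2 days, or turbid growth scored after 1 day. MIC99 is the minimal concentration blocking colony formation by 99%, interpolated from log-log plots.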

Escherichia coli [4] = experiment: Ratio of mutant prevention concentration to MIC99 for Escherichia coli KD1397 containing tolC::Tn10 gyrA+ mutant; assay type: functional
Escherichia coli [5] = experiment: Ratio of mutant prevention concentration to MIC99 for wild type Escherichia coli DM4100; assay type: functional
How it was run: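 Population analysis: stationary-phase DM4100 from LB spread on agar plates spanning a broad drug range; colonies counted, passaged on drug-free agar, then retested at the selecting concentration to confirm resistance. MPC is the concentration blocking colony formation from 10^10 CFU, expressed relative to MIC99.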

Escherichia coli [6] = experiment: Antimicrobial activity against wild type Escherichia coli DM4100 assessed as bactericidal activity; assay type: functional
How it was run: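 Liquid-culture killing: E. coli at 5 × 10^6 CFU/ml exposed 20 h to a range of drug concentrations, survivors counted by dilution and plating on drug-free agar incubated overnight at 37°C; MBC taken as concentration lowering survival by 99.9%.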

Escherichia coli [7] = experiment: Reduction quinolone resistant mutation in wild type Escherichia coli DM4100 assessed as decrease in recovery of resistant bacterial mutant colonies at 2 times MIC by agar plate assay; assay type: functional, organism-based
Escherichia coli [8] = experiment: Antimicrobial activity against wild type Escherichia coli DM4100 by agar or broth dilution method; assay type: functional
How it was run: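 K-12 strain grown in LB at 37°C; 10^4–10^5 CFU applied to agar plates or broth with a dilution series of compound; colonies counted after 2 days or turbidity scored after 1 day. MIC99 is the concentration blocking colony formation by 99%, interpolated from log-log plots.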

Escherichia coli [9] = experiment: Antimicrobial activity against wild type Escherichia coli DM4100 assessed as decrease in bacterial survival at 3 times MIC by agar plate method; assay type: functional, organism-based
How it was run: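 DM4100 (10^4 to 10^8 CFU) spread on quartered agar plates with drug at three times MIC; at various times a quarter excised, washed with LB, cells pelleted (5,000 × g, 5 min), diluted onto drug-free agar at 37°C, colonies counted at 24 and 48 h. Survival relative to untreated input, corrected for resistant mutants scored on 0.02 μg/ml ciprofloxacin agar; two replicate experiments.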

Escherichia coli [10] = experiment: Ratio of MBC to MIC99 in wild type Escherichia coli DM4100; assay type: functional; how it was run: as §1
Escherichia coli [11] = experiment: Reduction quinolone resistant mutation in wild type Escherichia coli DM4100 assessed as decrease in recovery of resistant bacterial mutant colonies at 5 times MIC by agar plate assay; assay type: functional, organism-based
How it was run: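 Same agar-plate accumulation assay at 5× MIC99 with an inoculum of 10^9 CFU. Drug added to molten LB agar, incubated at 37°C, and cumulative colonies scored at daily intervals. Repeated with inocula of 8 × 10^6 to 10^10 CFU in two replicate experiments.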

Escherichia coli [12] = experiment: Reduction quinolone resistant mutation in wild type Escherichia coli DM4100 assessed as decrease in recovery of resistant bacterial mutant colonies by agar plate assay; assay type: functional, organism-based
How it was run: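 Drug added to molten LB agar; 10^4–10^10 CFU of E. coli applied and incubated at 37°C for up to 2 weeks, with cumulative colonies counted daily. Day-1 colonies are taken as the preexisting-mutant baseline. Drug concentration is normalized to MIC99.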

| SMILES | Ratio (Escherichia coli [1]) | MBC (Escherichia coli [2]) [µg/mL] | MIC99 (Escherichia coli [3]) [µg/mL] | Ratio (Escherichia coli [4]) | Ratio (Escherichia coli [5]) | MBC (Escherichia coli [6]) [µg/mL] | inhibition (Escherichia coli [7]) | MIC99 (Escherichia coli [8]) [µg/mL] | inhibition (Escherichia coli [9]) | Ratio (Escherichia coli [10]) | inhibition (Escherichia coli [11]) | inhibition (Escherichia coli [12]) |
| --- | --- | --- | --- | --- | --- | --- | --- | --- | --- | --- | --- | --- |
| COc1c(N2CC[C@@H](CN)C2)c(F)cc2c(=O)n(N)c(=O)n(C3CC3)c12 | 2 | 1 (≈ 2.75 µM) | 0.5 (≈ 1.38 µM) | 3 | – | – | – | – | – | – | – | – |
| CCN1CCN(c2c(F)cc3c(=O)c(C(=O)O)cn(C4CC4)c3c2OC)CC1 | – | – | – | – | 7 | 0.27 (≈ 0.693 µM) | Active | 0.14 (≈ 0.36 µM) | Active | 1.9 | Active | – |
| CCN1CCN(c2cc3c(cc2F)c(=O)c(C(=O)O)cn3C2CC2)CC1 [ENROFLOXACIN] | – | – | – | – | 15 | 0.07 (≈ 0.195 µM) | Active | 0.022 (≈ 0.0612 µM) | Active | 3.2 | Active | – |
| CCC1CN(c2cc3c(cc2F)c(=O)c(C(=O)O)cn3C2CC2)CCN1 (configuration not stated) | – | – | – | – | 10 | 0.16 (≈ 0.445 µM) | Active | 0.045 (≈ 0.125 µM) | Active | 3.5 | Active | – |
| CCn1cc(C(=O)O)c(=O)c2ccc(C)nc21 | – | – | – | – | – | – | – | – | – | – | – | Dose-dependent effect |
| CCC1CN(c2c(F)cc3c(=O)c(C(=O)O)cn(C4CC4)c3c2OC)CCN1 (configuration not stated) | – | – | – | – | 6 | 0.33 (≈ 0.847 µM) | Active | 0.11 (≈ 0.282 µM) | Active | 3 | Active | – |
| COc1c(N2CC[C@@H](CN)C2)c(F)cc2c(=O)c(C(=O)O)cn(C3CC3)c12 | 2.5 | 0.01 (≈ 0.0266 µM) | 0.004 (≈ 0.0107 µM) | 8 | – | – | – | – | – | – | – | – |
